Source: ChEMBL document CHEMBL1126147 (J Med Chem, 1992)
Calls of active or inactive are those of the source. No cut-off for these calls is given here.

Legend:
Rattus norvegicus [1] = experiment: In vivo inhibition of sorbitol accumulation in the sciatic nerve in streptozotocin induced diabetic rat model at a concentration of 100 mg/kg; type: functional
Summary of the method: (§1)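 Rats (n = 4) were made diabetic with a single iv dose of streptozotocin (86 mg/kg). Compound was given by oral gavage at 4, 7 and 24 h. Animals were killed at 27 h and sciatic nerve sorbitol measured. Percent inhibition is relative to untreated diabetic rats (n = 4), with significance by Student's t test (p < 0.05).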

[2] = molecular target: T1, Aldo-keto reductase family 1 member B1 (Homo sapiens, UniProt P15121); experiment: In vitro inhibitory activity against aldose reductase isolated from human placenta
Rattus norvegicus [3] = experiment: In vivo inhibition of sorbitol accumulation in the sciatic nerve in streptozotocin induced diabetic rat model at a concentration of 10 mg/kg; type: functional; summary of the method: as §1
Rattus norvegicus [4] = experiment: In vivo inhibition of sorbitol accumulation in the sciatic nerve in streptozotocin induced diabetic rat model at a concentration of 10 mg/kg; NS=not significant; type: functional, organism-based; parameters: dose 10 mg/kg; summary of the method: as §1
[5] = molecular target: T1, Aldo-keto reductase family 1 member B1; experiment: In vitro inhibitory activity against aldose reductase isolated from human placenta at 10e-5 M
Summary of the method: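 Aldose reductase purified from human placenta; DL-glyceraldehyde as substrate with NADPH as cofactor; enzyme inhibition measured in vitro.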

Rattus norvegicus [6] = experiment: In vivo inhibition of sorbitol accumulation in the sciatic nerve in streptozotocin induced diabetic rat model at a concentration of 25 mg/kg; type: functional; summary of the method: as §1
Rattus norvegicus [7] = experiment: In vivo inhibition of sorbitol accumulation in the sciatic nerve in streptozotocin induced diabetic rat model at a concentration of 25 mg/kg; NS=not significant; type: functional, organism-based; parameters: dose 25 mg/kg; summary of the method: as §1

Structure (SMILES) | IC50 [2] [nM] | other results
O=C(O)Cc1nn(Cc2nc(-c3ccccc3)c(-c3ccccc3)o2)c(=O)c2ccccc12 | 4500 | –
O=C(O)Cc1nn(Cc2cc3cc([N+](=O)[O-])ccc3s2)c(=O)c2ccccc12 | 2200 | inhibition (Rattus norvegicus [4]): inactive
O=C(O)Cc1nn(Cc2noc(-c3ccccc3Cl)n2)c(=O)c2ccccc12 | 28 | –
O=C(O)Cc1nn(Cc2nc(-c3ccccc3)no2)c(=O)c2ccccc12 | 160 | –
O=C(O)Cc1nn(C/C(S)=N/c2cccc(Cl)c2)c(=O)c2ccccc12 | 50 | –
O=C(O)Cc1nn(Cc2nc3cc(C(F)(F)F)ccc3s2)c(=O)c2ccccc12 [ZOPOLRESTAT] | – | inhibition in vivo at 10 mg/kg (Rattus norvegicus [3]): 80%
O=C(O)Cc1nn(Cc2csc(-c3ccccc3)n2)c(=O)c2ccccc12 | 8200 | –
O=C(O)Cc1nn(Cc2ccc3ccccc3n2)c(=O)c2ccccc12 | 59000 | –
COc1cc(NC(=O)Cn2nc(CC(=O)O)c3ccccc3c2=O)cc(OC)c1OC | – | inhibition [5]: 20%
O=C(O)Cc1nn(Cc2nc3cc4ccccc4cc3o2)c(=O)c2ccccc12 | 3000 | –
O=C(O)Cc1nn(Cc2cc3cc(F)ccc3s2)c(=O)c2ccccc12 | 150 | inhibition in vivo at 25 mg/kg (Rattus norvegicus [6]): 49%
O=C(O)Cc1nn(Cc2cc3cccnc3s2)c(=O)c2ccccc12 | 420 | inhibition (Rattus norvegicus [7]): inactive
O=C(O)Cc1nn(Cc2nc(-c3ccc(F)cc3F)no2)c(=O)c2ccccc12 | 630 | inhibition in vivo at 25 mg/kg (Rattus norvegicus [6]): 46%
O=C(O)Cc1nn(CC(=O)Nc2cc(F)cc(F)c2O)c(=O)c2ccccc12 | 170 | –
O=C(O)Cc1nn(Cc2nc(-c3ccccc3Cl)ns2)c(=O)c2ccccc12 | 1100 | –
Cc1ccccc1-c1noc(Cn2nc(CC(=O)O)c3ccccc3c2=O)n1 | 64 | inhibition (Rattus norvegicus [4]): inactive
O=C(O)Cc1nn(Cc2noc(-c3ccccc3C(F)(F)F)n2)c(=O)c2ccccc12 | 470 | –
O=C(O)Cc1nn(Cc2nc3cc(F)cc(F)c3o2)c(=O)c2ccccc12 | 3.2 | inhibition in vivo at 10 mg/kg (Rattus norvegicus [3]): 78%
O=C(O)Cc1nn(Cc2nc(-c3ccccc3Br)no2)c(=O)c2ccccc12 | 6.5 | inhibition in vivo at 10 mg/kg (Rattus norvegicus [3]): 27%
COc1ccccc1-c1noc(Cn2nc(CC(=O)O)c3ccccc3c2=O)n1 | 470 | inhibition (Rattus norvegicus [7]): inactive
O=C(O)Cc1nn(CC(=O)Nc2ccc(Cl)cc2)c(=O)c2ccccc12 | 440 | –
O=C(O)Cc1nn(Cc2nc(-c3ccc(Br)cc3)no2)c(=O)c2ccccc12 | 4600 | –
O=C(O)Cc1nn(Cc2nc(-c3ccccc3F)no2)c(=O)c2ccccc12 | < 10 | inhibition in vivo at 25 mg/kg (Rattus norvegicus [6]): 69%
O=C(O)Cc1nn(CC(=O)Nc2cc(C(F)(F)F)cc(C(F)(F)F)c2)c(=O)c2ccccc12 | 1100 | –
O=C(O)Cc1nn(CC(=O)Nc2ccc(C(F)(F)F)cc2)c(=O)c2ccccc12 | 2100 | –
O=C(O)Cc1nn(Cc2csc(-c3ccccc3F)n2)c(=O)c2ccccc12 | 460 | –
O=C(O)Cc1nn(CC(=O)Nc2cc(C(F)(F)F)cc(C(F)(F)F)c2Br)c(=O)c2ccccc12 | 2200 | –

Second part, led by results:

IC50 [2] [nM] | Structure (SMILES) | other results
120 | O=C(O)Cc1nn(Cc2cc3ccccc3s2)c(=O)c2ccccc12 | inhibition in vivo at 100 mg/kg (Rattus norvegicus [1]): 77%
78 | O=C(O)Cc1nn(Cc2nc3cc(Cl)ccc3o2)c(=O)c2ccccc12 | inhibition in vivo at 10 mg/kg (Rattus norvegicus [3]): 72%
5900 | O=C(O)Cc1nn(CC(=O)Nc2ccccc2C(F)(F)F)c(=O)c2ccccc12 | –
200 | O=C(O)Cc1nn(CC(=O)Nc2cc(C(F)(F)F)ccc2O)c(=O)c2ccccc12 | –
89 | O=C(O)Cc1nn(Cc2nc3ccccc3o2)c(=O)c2ccccc12 | –
720 | O=C(O)Cc1nn(Cc2snc3ccccc23)c(=O)c2ccccc12 | –
240 | O=C(O)Cc1nn(Cc2nc(-c3c(F)cccc3Cl)no2)c(=O)c2ccccc12 | –
870 | O=C(O)Cc1nn(Cc2cc3ccccc3[nH]2)c(=O)c2ccccc12 | –
6100 | O=C(O)Cc1nn(Cc2nc3cc(-c4ccccc4)ccc3o2)c(=O)c2ccccc12 | –
150 | O=C(O)Cc1nn(Cc2cc3cc(Cl)ccc3o2)c(=O)c2ccccc12 | –
31 | O=C(O)Cc1nn(Cc2nc3cc(C(F)(F)F)ccc3o2)c(=O)c2ccccc12 | inhibition in vivo at 10 mg/kg (Rattus norvegicus [3]): 32%
4200 | Cn1c(Cn2nc(CC(=O)O)c3ccccc3c2=O)nc2ccccc21 | –
19 | O=C(O)Cc1nn(CC(=O)Nc2cccc(C(F)(F)F)c2)c(=O)c2ccccc12 | –
4900 | O=C(O)Cc1nn(CC(=O)Nc2ccccc2)c(=O)c2ccccc12 | –
250 | O=C(O)Cc1nn(Cc2cc3cc(Cl)ccc3s2)c(=O)c2ccccc12 | –
28 | O=C(O)Cc1nn(CC(=O)Nc2cc(C(F)(F)F)ccc2Br)c(=O)c2ccccc12 | –
23 | O=C(O)Cc1nn(Cc2nc(-c3ccccc3Cl)no2)c(=O)c2ccccc12 | inhibition in vivo at 25 mg/kg (Rattus norvegicus [6]): 75%; inhibition (Rattus norvegicus [4]): inactive
27 | O=C(O)Cc1nn(Cc2nc3cc(Br)ccc3o2)c(=O)c2ccccc12 | inhibition in vivo at 10 mg/kg (Rattus norvegicus [3]): 67%
10000 | O=C(O)Cc1nn(Cc2csnc2-c2ccccc2)c(=O)c2ccccc12 | –

IC50 [2] [nM] | Structure (SMILES) | other results
19 | O=C(O)Cc1nn(Cc2nc(-c3cccc(F)c3F)no2)c(=O)c2ccccc12 | inhibition in vivo at 25 mg/kg (Rattus norvegicus [6]): 89%
220 | O=C(O)Cc1nn(Cc2nc(-c3ccccc3C(F)(F)F)no2)c(=O)c2ccccc12 | inhibition in vivo at 25 mg/kg (Rattus norvegicus [6]): 60%
430 | O=C(O)Cc1nn(CC(=O)Nc2ccccc2Cl)c(=O)c2ccccc12 | –
110 | O=C(O)Cc1nn(Cc2cc3c(Cl)cccc3s2)c(=O)c2ccccc12 | –
34 | O=C(O)Cc1nn(Cc2nc(-c3ccccc3)cs2)c(=O)c2ccccc12 | –
3100 | O=C(O)Cc1nn(Cc2nnc(-c3ccccc3)o2)c(=O)c2ccccc12 | –
3200 | O=C(O)Cc1nn(Cc2nc(-c3ccccc3)co2)c(=O)c2ccccc12 | –
37 | O=C(O)Cc1nn(Cc2cn3ccc(Cl)cc3n2)c(=O)c2ccccc12 | –
32 | O=C(O)Cc1nn(Cc2nc3cc(Cl)cc(Cl)c3o2)c(=O)c2ccccc12 | inhibition in vivo at 10 mg/kg (Rattus norvegicus [3]): 63%
52 | O=C(O)Cc1nn(C/C(S)=N/c2cccc(C(F)(F)F)c2)c(=O)c2ccccc12 | –
200 | O=C(O)Cc1nn(CC(=S)Nc2cc(C(F)(F)F)ccc2Br)c(=O)c2ccccc12 | –
670 | O=C(O)Cc1nn(Cc2cc(-c3ccccc3)ns2)c(=O)c2ccccc12 | –
13 | O=C(O)Cc1nn(CC(=O)Nc2cccc(Cl)c2)c(=O)c2ccccc12 | –
660 | O=C(O)Cc1nn(Cc2ncc(-c3ccccc3)o2)c(=O)c2ccccc12 | –
1000 | O=C(O)Cc1nn(Cc2cc3cc(Br)ccc3s2)c(=O)c2ccccc12 | –
22 | O=C(O)Cc1nn(CC(=O)Nc2cccc(F)c2)c(=O)c2ccccc12 | –
156 | O=C(O)Cc1nn(Cc2nc(-c3ccccn3)no2)c(=O)c2ccccc12 | inhibition (Rattus norvegicus [4]): inactive
540 | O=C(O)Cc1nn(Cc2nc3ccc(Br)cc3o2)c(=O)c2ccccc12 | –
2200 | O=C(O)Cc1nn(Cc2nc(-c3ccccc3)ns2)c(=O)c2ccccc12 | –
